# Compounds with a hit are over-represented: about 2.6% of the library has one in this group of screens.
# ABHD5 PLIN5 PPI: ABHD5-PLIN5 protein interaction inhibition. Q00G26+Q8WTS1. Split G. princeps luciferase complementation, luminescence, 4 h. inhibition, % at 4 µM. hit rate 0.78% among 360,000;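 active means inhibition above the mean inhibition across every tested compound plus 3 SD, cut at about 22% in these data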;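 further: 0% = DMSO only wells and the 100% control is not disclosed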
# Target sequence (Q00G26 whole entry, looked up): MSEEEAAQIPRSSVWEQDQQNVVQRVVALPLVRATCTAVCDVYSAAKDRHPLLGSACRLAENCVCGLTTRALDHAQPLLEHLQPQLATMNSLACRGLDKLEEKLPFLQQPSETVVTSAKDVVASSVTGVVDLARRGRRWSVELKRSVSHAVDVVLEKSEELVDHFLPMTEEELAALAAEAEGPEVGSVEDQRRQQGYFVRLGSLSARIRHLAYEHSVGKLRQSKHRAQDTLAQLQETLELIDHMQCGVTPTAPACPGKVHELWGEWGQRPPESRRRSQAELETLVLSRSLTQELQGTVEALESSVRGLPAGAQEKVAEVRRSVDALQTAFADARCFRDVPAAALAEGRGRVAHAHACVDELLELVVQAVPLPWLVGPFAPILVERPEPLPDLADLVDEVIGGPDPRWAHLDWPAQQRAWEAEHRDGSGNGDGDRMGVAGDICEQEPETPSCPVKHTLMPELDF
# Target sequence (Q8WTS1 whole entry, looked up): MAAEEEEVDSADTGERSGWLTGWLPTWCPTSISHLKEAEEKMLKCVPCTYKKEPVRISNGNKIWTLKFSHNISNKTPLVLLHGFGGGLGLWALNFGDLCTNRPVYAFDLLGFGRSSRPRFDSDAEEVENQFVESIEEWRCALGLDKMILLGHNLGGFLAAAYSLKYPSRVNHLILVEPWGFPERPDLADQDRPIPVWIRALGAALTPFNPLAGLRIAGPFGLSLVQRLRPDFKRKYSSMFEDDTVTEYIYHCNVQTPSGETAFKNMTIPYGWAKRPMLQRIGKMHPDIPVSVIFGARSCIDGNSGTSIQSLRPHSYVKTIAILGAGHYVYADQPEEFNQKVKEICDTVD
# rCAG binder: molecules binding r(CAG) RNA repeats | r(CAG) RNA repeat, TO-PRO-1 dye displacement fluorescence | inhibition, % at 3 µM | hit rate 1.3% among 370,000 | AID 651821;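 active means inhibition above the plate cutoff, the mean of all test compounds on that plate plus 3 SD, cut at about 35% in these data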;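 further: 0% = DMSO alone and 100% = 100 µM mitoxantrone as full dye displacement; higher means more dye released from RNA so lower well fluorescence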
# core dimer inh: blocks dimerization of HCV core protein | inhibition, % at 5 µM | AID 1899 | TR-FRET GST/Flag-core106 dimerization, 1536-well | hit rate 0.33% among 300,000;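 active means inhibition above the mean of all tested compounds plus 3 SD, set per screening campaign, cut at about 45% in these data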
#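 Test system: GST/Flag-tagged HCV core106 proteins; Medium: KF-containing HEPES buffer, pH 7.45, DTT, CHAPS, BSA; Times: compound-protein-antibody incubation 4 h at 22.5 °C; Detection: TR-FRET 671 and 617 nm emission; Benchmarks: wells lacking GST-core106 and wells with excess unlabelled core106.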
# NadD inh: NadD (S. aureus) enzyme inhibition. hit rate 0.78% among 360,000. purified NadD enzyme, colorimetric absorbance read-out. inhibition, % at 20 µM; in the data active means inhibition above about 26%
# rCAG binder conf: r(CAG) RNA repeat binding, confirmation. shares compounds with rCAG binder. AID 652065. inhibition, % at 3 µM. hit rate 70% among 4,300. TO-PRO-1 dye displacement fluorescence;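 active means inhibition above a per-plate cutoff, the mean inhibition of sample wells plus 3 SD, cut at about 35% in these data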;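 further: loss of TO-PRO-1 fluorescence as compound displaces dye from 1x1 AA loop RNA; 0% = DMSO only wells and 100% = 100 µM mitoxantrone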
# DNA CAG counter: DNA CAG dye complex inhibition counter-screen. shares compounds with rCAG binder. d(CAG) DNA oligo TO-PRO-1 dye displacement, fluorescence. inhibition, % at 3 µM. hit rate 94% among 4,300;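 active means inhibition above its plate's cutoff, the mean test-well inhibition plus 3 SD, cut at about 4.8% in these data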;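 further: 0% = DNA dye mix with DMSO and 100% = 100 µM mitoxantrone; hits displace the dye from DNA and so lower well fluorescence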
# DNA CAG DR: disrupts DNA CAG TO-PRO-1 complex in dose response; shares compounds with rCAG binder; DNA CAG/GTC duplex TO-PRO-1 dye displacement fluorescence; IC50, µM; hit rate 20% among 250; AID 686960; in the data active means IC50 below about 10 µM
# Active calls of the source: *; / = not tested or not shown.
SMILES,ABHD5 PLIN5 PPI,rCAG binder,core dimer inh,NadD inh,rCAG binder conf,DNA CAG counter,others
COc1ccc(OCCNc2cc(N3CCCCC3)ccc2[N+](=O)[O-])cc1,-3.2,3.2,9.2,18.9,/,/,
COc1cc(/C=C/c2ccc3cccc([N+](=O)[O-])c3n2)ccc1OCC(=O)O,-1.4,48.2*,7.5,10.8,47.0*,13.4*,
CN(C(=O)COC(=O)c1cc(NS(=O)(=O)c2cc([N+](=O)[O-])ccc2Cl)ccc1O)C1CCCCC1,2.0,56.0*,19.5,7.6,52.8*,16.7*,
Cc1cc(C)nc(NS(=O)(=O)c2ccc(NC(=O)c3cc(-c4ccccc4)nc4ccccc34)cc2)n1,7.7,48.7*,23.1,25.8,61.6*,24.7*,
COc1cccc(OCCOc2ccc(/C=C3\C(=N)N4N=C(S(C)(=O)=O)SC4=NC3=O)cc2OC)c1,5.8,51.5*,/,28.9,90.8*,75.0*,
Cc1ccc(C(=O)N/N=C(/CC(=O)c2cccs2)C(F)(F)F)cc1,-2.6,45.4*,-5.8,-3.7,32.0,7.6*,
Cc1ccc(S(=O)(=O)Nc2nc(C)c(C(=O)Nc3ccccc3)s2)cc1,-0.2,36.0*,4.7,2.1,19.2,2.1,
Cc1ccccc1NC(=O)CSc1nnc(-c2cc(-c3ccccc3)n[nH]2)n1N,/,4.1,/,/,/,/,
O=c1cc(-c2ccccc2Cl)oc2c([N+](=O)[O-])c(O)cc(O)c12,-0.1,50.9*,18.5,0.3,35.4*,11.6*,
O=C(Nc1cccc(C(F)(F)F)c1)Nc1ccc(N2CCCC2)c(S(=O)(=O)Nc2ccccc2Cl)c1,-20.0,46.5*,13.2,27.2,34.4,17.6*,
Cc1ccc(C2=NC(=O)/C(=C/c3cc(O)c(O)c(Br)c3)S2)cc1,3.8,84.2*,/,20.2,86.2*,52.3*,
Cc1nc(NS(=O)(=O)c2ccc(Cl)s2)c2c3c(sc2n1)CCCC3,-2.7,77.8*,9.8,4.9,55.5*,19.3*,
COC(=O)C1=C(C)N(C)C(=NCc2ccc(OC)cc2)NC1c1ccc(Cl)cc1 (configuration not stated),/,9.3,/,/,/,/,
CC(C)CCN(CCC(C)C)C/C(O)=C(\C#N)c1nc(-c2ccccc2)cs1,-7.2,4.6,4.1,16.1,/,/,
CC1(C(=O)NS(=O)(=O)Cc2cccc(Cl)c2)CCN1C(=O)C1(c2ccc(Cl)cc2)CC1 (configuration not stated),-3.3,54.4*,/,0.9,44.7*,11.5*,
O=C(NC1CCCCC1)C(c1ccccc1F)n1c(=O)c(-c2cc3ccccc3[nH]2)nc2ccccc21 (configuration not stated),3.0,16.8,/,/,/,/,
O=C1CC(Nc2ccc(N3CCOCC3)cc2)C(=O)N1Cc1ccccc1 (configuration not stated),-20.7,34.6*,-3.6,-2.1,7.6,6.9*,
CCCCCCCCCCCCCCCC[n+]1ccccc1,21.0,6.9,/,16.8,/,/,
CC1(C(=O)NS(=O)(=O)c2ccc3ccccc3c2)CCN1C(=O)Cc1ccc(-c2ccccc2)cc1 (configuration not stated),1.8,81.3*,/,10.2,76.6*,36.0*,
COc1ccc(S(=O)(=O)N2CCCCCC2)cc1NS(=O)(=O)c1cc(C(=O)O)cc(C)c1C,-0.1,46.6*,/,-6.0,17.4,5.9*,
CCN(CC)S(=O)(=O)c1ccc(NC(=O)c2cc(-c3ccccc3)nc3ccccc23)cc1,-8.1,0.3,10.3,21.3,/,/,
C/C(=N\NC(=O)c1cc2ccccc2cc1O)c1ccc(C)o1,-5.3,43.0*,-6.7,4.9,11.8,6.5*,
Cc1c(CCC(=O)O)c(=O)oc2cc3occ(-c4ccc(Br)cc4)c3cc12,5.7,36.9*,26.4,3.8,62.5*,23.7*,
CCC(=O)Nc1nnc(S(=O)(=O)N(CC)c2ccc(OC)cc2)s1,8.1,3.1,-1.7,-6.3,/,/,
Oc1ccc(/C=N/n2c(-c3ccccc3)n[nH]c2=S)cc1,-7.8,1.6,-6.6,-2.6,/,/,
SMILES,ABHD5 PLIN5 PPI,rCAG binder,core dimer inh,NadD inh,rCAG binder conf,DNA CAG counter,others
O=[N+]([O-])c1c(Nc2ccccc2O)cc(Cl)c2nonc12,63.3*,41.0*,/,8.6,19.9,9.7*,
N#Cc1c(C(F)(F)F)cc(-c2ccco2)nc1SCc1ccccn1,-5.4,37.0*,5.3,11.8,19.1,5.3*,
O=C(CSc1nnc(-c2cccs2)o1)c1ccc(F)cc1,/,1.1,/,/,/,/,
C/C(=N/NC(=O)c1sc(NS(=O)(=O)c2ccccc2)nc1C)c1sc(N)nc1C,-6.8,79.0*,-7.1,-1.0,10.0,3.3,
COC(=O)C1=C(C)N(Cc2ccccc2C(F)(F)F)C(=NCc2ccc3c(c2)OCO3)NC1c1cccc(Cl)c1 (configuration not stated),/,4.1,/,/,/,/,
CCCCN(CCCC)CCCNC(=O)Cn1cc(C)c(=O)[nH]c1=O,/,-2.0,/,/,/,/,
COC(=O)[C@]12C[C@H](CC(=O)NCCC(C)C)C(=O)N(Cc3ccco3)C1=C[C@H](C(C)(C)C)O[C@@H]2C,/,0.6,/,/,/,/,
CC(C)n1nnnc1C1c2ccccc2C(=O)N1CCCn1ccnc1 (configuration not stated),-1.8,0.1,/,0.8,/,/,
CCCCNC(=O)c1onc(CSc2ccc(C(C)C)cc2)c1C(=O)O,-2.9,51.4*,8.7,-1.4,47.5*,11.4*,
O=C1N(CCCO)CCC12CCC(c1ccccc1)CC2 (configuration not stated),/,-1.2,/,/,/,/,
COC(=O)C1CN(C2CCCC2)CCS(=O)(=O)N1Cc1ccc(C)cc1 (configuration not stated),/,2.4,/,/,/,/,
COc1cc2cc(Oc3ccc4ccc(=O)oc4c3)c(=O)oc2cc1O[C@@H]1O[C@H](CO)[C@@H](O)[C@H](O)[C@H]1O,8.0,17.5,/,3.4,/,/,
O=C(O)c1cccc(NS(=O)(=O)c2ccc(Oc3ccc(S(=O)(=O)Nc4cccc(C(=O)O)c4)cc3)cc2)c1,-3.5,47.4*,6.4,-9.0,23.0,3.3,
CC(C)(C)Cc1nnc(NS(=O)(=O)c2ccc([N+](=O)[O-])cc2)s1,4.5,32.7,1.9,1.4,/,/,
C[C@H]1CN([C@@H](C)CO)C(=O)CCCn2nncc2CO[C@@H]1CN(C)S(=O)(=O)c1cccs1,/,1.9,/,/,/,/,
CCOC(=O)c1ccc(N=c2scc(C)n2CC)cc1,-2.1,-2.0,-10.5,6.1,/,/,
CCOC(=O)[C@]12CCCC=C1N(Cc1ccc3c(c1)OCO3)C(=O)[C@H](CC(=O)NCC13CC4CC(CC(C4)C1)C3)C2,-14.6,5.9,/,10.3,/,/,

# Bioassay records as filed in PubChem BioAssay.
